Data published in ChEMBL document CHEMBL3632560, “1,4-Oxazine β-Secretase 1 (BACE1) Inhibitors: From Hit Generation to Orally Bioavailable Brain Penetrant Leads” (J Med Chem, 2015).

What was measured:
[1] = Dissociation constant, pKa of the compound by potentiometric titration assay; type: physicochemical
[2] = Drug metabolism in mouse liver microsomes at 1 uM after 15 min by HPLC-MS/MS analysis; type: ADME; conditions: read-out: Drug metabolism
[3] = Drug metabolism in human liver microsomes at 1 uM after 15 min by HPLC-MS/MS analysis; type: ADME; conditions: read-out: Drug metabolism
[4] = Drug metabolism in dog liver microsomes at 1 uM after 15 min by HPLC-MS/MS analysis; type: ADME, Canis lupus familiaris; conditions: read-out: Drug metabolism
Procedure, shortened: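 Final solvent 0.01% DMSO and 0.5% acetonitrile. Reaction started with NADPH and quenched with acetonitrile at 15 min. Percent metabolized is parent loss measured by HPLC-MS/MS.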

[5] = Distribution coefficient, logD of the compound by chromatography; type: physicochemical; conditions: octanol/water
[6] = Drug uptake in pathogen free CD1 Swiss mouse brain at 10 mg/kg, po after 4 hrs; type: ADME, organism-based; conditions: read-out: Drug uptake
Procedure, shortened: (§1)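 Fasted male CD1 Swiss SPF mice dosed 10 mg/kg p.o. (n=6) in 20% HPβCD at pH 3.9 or 20% SBEβCD at pH 3.5. Plasma and brain taken at 2, 4 and 7 h. One hemisphere used for drug bioanalysis; the other was homogenized for Aβ42 and Aβ total by sandwich immunoassay. Kp calculated from AUC0-last.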

[7] = Ratio of drug level in brain to plasma of pathogen free CD1 Swiss mouse at 10 mg/kg, po; type: ADME, organism-based; procedure, shortened: as §1
MDR1 (human) = test: Apparent permeability across apical to basolateral side in pig LLC cells transfected with human MDR1 at 5 uM by HPLC-MS/MS analysis; type: ADME, cell-based, Sus scrofa; conditions: LLC-PK1
[8] = Tmax in Beagle dog at 2.5 mg/kg, po; type: ADME, organism-based, Canis lupus familiaris; conditions: in vivo
Procedure, shortened: (§2)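 Fasted Beagle dogs, 2 male and 2 female per dose group, given doses from 0.08 to 10 mg/kg in 20% HPβCD at pH 3.5. Plasma drug levels followed over time to give Cmax, Tmax and T½. CSF Aβ42 measured by MesoScale electrochemiluminescence for up to 50 h after dosing.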

[9] = Cmax in Beagle dog at 2.5 mg/kg, po; type: ADME, organism-based, Canis lupus familiaris; design: dose 2.5 mg/kg, route oral; conditions: in vivo; procedure, shortened: as §2
[10] = Elimination half-life in Beagle dog at 2.5 mg/kg, po; type: ADME, organism-based, Canis lupus familiaris; conditions: in vivo, read-out: beta t1/2 (converted); procedure, shortened: as §2

COc1cnc(C(=O)Nc2cc([C@@]3(C)N=C(N)CO[C@@H]3F)ccn2)cn1 (racemic)
pKa [1]: 2.8

CC1(c2ccccc2)COCC(N)=N1 (stereo not drawn)
pKa [1]: 9.8

COc1cnc(C(=O)Nc2ccc(F)c([C@@]3(C)N=C(N)CO[C@]3(F)C(F)(F)F)c2)cn1
pKa [1]: 6.9

COc1cnc(C(=O)Nc2ccc(F)c([C@@]3(C)N=C(N)CO[C@@H]3F)c2)cn1
metabolised at 0.25 h, 1 µM [2]: 3% | pKa [1]: 7.8 | metabolised at 0.25 h, 1 µM [3]: 31% | metabolised at 0.25 h, 1 µM [4]: 70% | chromatographic logD [5]: 2.04 | concentration at 4 h [6]: 195 ng/g | Kp [7]: 0.65

COc1cnc(C(=O)Nc2ccc(F)c([C@]3(C)COCC(N)=N3)c2)cn1
metabolised at 0.25 h, 1 µM [2]: 6% | pKa [1]: 9 | metabolised at 0.25 h, 1 µM [3]: 1% | Papp A→B at 5 µM (MDR1 (human)): 37 nm/s

C[C@]1(c2cc(N)ccc2F)N=C(N)CO[C@@H]1F
pKa [1]: 8.1

COc1cnc(C(=O)Nc2ccc(F)c([C@@]3(C4CC4)N=C(N)CO[C@@H]3F)c2)cn1
pKa [1]: 7.8

COc1cnc(C(=O)Nc2ccnc([C@@]3(C)N=C(N)CO[C@@H]3F)c2)cn1 (racemic)
pKa [1]: 2.6

COc1cnc(C(=O)Nc2ccc(F)c([C@@]3(C)N=C(N)CO[C@H]3F)c2)cn1
pKa [1]: 7.6

C[C@]1(c2cc(NC(=O)c3ccc(C#N)cn3)ccc2F)N=C(N)CO[C@@H]1F
metabolised at 0.25 h, 1 µM [2]: 2% | Tmax [8]: 2.5 h | Cmax [9]: 0.571 µg/mL | pKa [1]: 7.9 | metabolised at 0.25 h, 1 µM [3]: 0% | half-life [10]: 25 h | metabolised at 0.25 h, 1 µM [4]: 0% | concentration at 4 h [6]: 98 ng/g | Kp [7]: 0.33

Cc1cc(Cl)cnc1C(=O)Nc1ccc(F)c([C@@]2(C)N=C(N)CO[C@@H]2F)c1
metabolised at 0.25 h, 1 µM [2]: 98% | pKa [1]: 7.4 | metabolised at 0.25 h, 1 µM [3]: 16% | Papp A→B at 5 µM (MDR1 (human)): 93 nm/s | metabolised at 0.25 h, 1 µM [4]: 21%

C[C@]1(c2cc(NC(=O)c3ccc(Cl)cn3)ccc2F)N=C(N)CO[C@@H]1F
metabolised at 0.25 h, 1 µM [2]: 17% | pKa [1]: 7.9 | metabolised at 0.25 h, 1 µM [3]: 0% | Papp A→B at 5 µM (MDR1 (human)): 85 nm/s | metabolised at 0.25 h, 1 µM [4]: 7%

COc1cnc(C(=O)Nc2ccc(F)c([C@@]3(C)N=C(N)CO[C@@]3(F)C(F)(F)F)c2)cn1
pKa [1]: 6.8 | chromatographic logD [5]: 3.43

C[C@@]1(c2cccc(NC(=O)c3ccc(Cl)cn3)c2)COCC(N)=N1
metabolised at 0.25 h, 1 µM [2]: 6% | pKa [1]: 9.6 | metabolised at 0.25 h, 1 µM [3]: 0%

C[C@]1(c2cc(N)ccc2F)N=C(N)CO[C@H]1C(F)(F)F
pKa [1]: 8
